Reference: ChEMBL document CHEMBL1144875, “Desferrithiocin analogue based hexacoordinate iron(III) chelators” (2003)

Key:
[1] = test system: Monkey; assay: Efficiency of chelation measured as net iron excretion/total iron-binding capacity of 150 umol/kg compound administered sc in monkeys; assay type: functional, Cercopithecidae
Procedure, shortened: (§1)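 Cebus apella monkeys iron-overloaded with iv iron dextran (~500 mg Fe/kg), rested ≥60 days. Dosed sc as aqueous suspension or sodium salt solution (DFO in sterile H2O, 1 mL/kg). Feces and urine collected at 24 h intervals from 4 days pre-dose to 5 days post-dose; iron by flame AA. Efficiency is 2-day post-dose iron minus 4-day baseline mean, divided by theoretical output. n = 4; mean ± SEM.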

[2] = test system: Monkey; assay: Efficiency of chelation measured as net iron excretion/total iron-binding capacity of 300 umol/kg compound administered po in monkeys; assay type: functional, Cercopithecidae
[3] = test system: Monkey; assay: Efficiency of chelation measured as net iron excretion/total iron-binding capacity of 300 umol/kg compound administered sc in monkeys; assay type: functional, Cercopithecidae; procedure, shortened: as §1
[4] = test system: Rattus norvegicus; assay: Efficiency of chelation measured as net iron excretion/total iron-binding capacity of 300 umol/kg compound administered po in rats; assay type: functional
Procedure, shortened: (§2)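 Bile duct-cannulated male Sprague-Dawley rats (~450 g), anesthetized with sodium pentobarbital 55 mg/kg ip. Chelator given po or sc in 40% Cremophor RH-40/water. Bile collected every 3 h for 24 h, urine at 24 h; iron by flame AA. Net excretion is treated minus control. Theoretical output assumes 1:1 or 2:1 ligand/iron by denticity. n = 4; mean ± SEM.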

[5] = test system: Rattus norvegicus; assay: Efficiency of chelation measured as net iron excretion/total iron-binding capacity of 300 umol/kg compound administered sc in rats; assay type: functional; procedure, shortened: as §2
[6] = test system: Monkey; assay: Efficiency of chelation measured as net iron excretion/total iron-binding capacity of 150 umol/kg compound administered sc in monkey; assay type: functional, Cercopithecidae; procedure, shortened: as §1
[7] = test system: Monkey; assay: Efficiency of chelation measured as net iron excretion/total iron-binding capacity of 75 umol/kg compound administered sc in monkey; assay type: functional, Cercopithecidae; procedure, shortened: as §1
[8] = test system: Rattus norvegicus; assay: Efficiency of chelation measured as net iron excretion/total iron-binding capacity of 150 umol/kg compound administered po in rats; assay type: functional; procedure, shortened: as §2
[9] = test system: Rattus norvegicus; assay: Efficiency of chelation measured as net iron excretion/total iron-binding capacity of 150 umol/kg compound administered sc in rats; assay type: functional; procedure, shortened: as §2
[10] = test system: Monkey; assay: Efficiency of chelation measured as net iron excretion/total iron-binding capacity of 150 umol/kg compound administered po in monkey; assay type: functional, Cercopithecidae

| SMILES | Efficiency [1] | Efficiency [2] | Efficiency [3] | Efficiency [4] | Efficiency [5] | Efficiency [6] | Efficiency [7] | Efficiency [8] | Efficiency [9] | Efficiency [10] |
| --- | --- | --- | --- | --- | --- | --- | --- | --- | --- | --- |
| O=C(O)[C@H]1CSC(c2ccc(O)cc2O)=N1 | 5.6% | 5.3% | 5.3% | 2.9% | 2.1% | – | – | – | – | – |
| O=C(O)[C@H]1CSC(c2cc(CCCOCCCOCCCc3cc(C4=N[C@@H](C(=O)O)CS4)c(O)cc3O)c(O)cc2O)=N1 | – | – | – | – | – | 2.1% | 3.2% | 0.9% | 6.5% | – |
| CC(=O)N(O)CCCCCNC(=O)CCC(=O)N(O)CCCCCNC(=O)CCC(=O)N(O)CCCCCN [DEFEROXAMINE] | – | – | – | – | – | 5.5% | – | 1.1% | 2.8% | 0.1% |
